Compound activity from PubChem.
HKDC1 inh: blocks human hexokinase HKDC1 activity; Q2TB90; recombinant HKDC1, G6PDH/diaphorase resazurin coupled fluorescence; inhibition, % at 20 µM; 340,000 tested, 0.16% active; AID 493160;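 active = inhibition above about 35% when tested at 20 µM, limit read from the data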;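 note: plate controls were DMSO wells with enzyme for no effect and DMSO wells lacking enzyme for full effect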
Target sequence (Q2TB90 whole entry, looked up): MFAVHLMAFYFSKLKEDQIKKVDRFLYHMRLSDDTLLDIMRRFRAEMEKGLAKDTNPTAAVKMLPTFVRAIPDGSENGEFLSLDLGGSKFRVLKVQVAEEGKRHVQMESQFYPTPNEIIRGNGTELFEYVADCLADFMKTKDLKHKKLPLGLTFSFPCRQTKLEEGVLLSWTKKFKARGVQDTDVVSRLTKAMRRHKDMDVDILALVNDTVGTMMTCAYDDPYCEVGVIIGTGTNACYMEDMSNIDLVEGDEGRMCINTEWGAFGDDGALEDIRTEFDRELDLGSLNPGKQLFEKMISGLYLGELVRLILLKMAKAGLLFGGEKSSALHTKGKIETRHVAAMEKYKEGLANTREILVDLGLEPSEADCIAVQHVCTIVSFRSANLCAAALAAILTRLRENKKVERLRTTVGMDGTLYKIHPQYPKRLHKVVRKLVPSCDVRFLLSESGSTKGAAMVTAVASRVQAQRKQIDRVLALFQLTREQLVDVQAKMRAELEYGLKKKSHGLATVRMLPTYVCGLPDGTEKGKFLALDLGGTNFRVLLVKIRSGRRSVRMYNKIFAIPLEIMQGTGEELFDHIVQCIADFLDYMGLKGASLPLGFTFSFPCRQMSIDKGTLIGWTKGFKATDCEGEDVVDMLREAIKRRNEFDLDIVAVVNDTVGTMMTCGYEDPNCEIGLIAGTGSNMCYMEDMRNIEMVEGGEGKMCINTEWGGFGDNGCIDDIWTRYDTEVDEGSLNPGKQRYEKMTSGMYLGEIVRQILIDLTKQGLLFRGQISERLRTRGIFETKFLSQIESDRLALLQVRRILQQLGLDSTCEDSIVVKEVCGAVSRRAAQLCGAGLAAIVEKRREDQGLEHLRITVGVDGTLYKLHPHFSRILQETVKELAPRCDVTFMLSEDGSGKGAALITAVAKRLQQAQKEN
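Assay system: in-house recombinant HK5 (HKDC1) enzyme. Input: HKDC1 at 5 µg/mL. Medium: Tris pH 8.0 buffer with MgCl2, Tween-20, BSA, BME. Dosing: single 20 µM dose. Schedule: 90 min reaction incubation at room temperature, dark. Signal: resazurin-to-resorufin fluorescence via G6PDH and diaphorase coupling, 525/613 nm. Controls: DMSO-enzyme wells negative, buffer-substituted wells positive.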
Diaph inh CS: inhibits diaphorase or chemically oxidizes, flagging diaphorase assay artifacts; diaphorase resazurin-to-resorufin fluorescence, NADH, 16 min; bacterial (C. kluyveri) enzyme, not human; inhibition, % at 20 µM; 190,000 tested, 0.69% active;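 active = primary screen inhibition at 20 µM above a set limit, cut at about 50% in these data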;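 note: plate controls were DMSO with full reaction for no effect and wells lacking NADH for full effect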
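Detection: fluorescence of resorufin formed from resazurin, Ex 544/Em 590 nm; test system: Clostridium kluyveri diaphorase enzyme; amount: 0.14 U/mL diaphorase, enzyme working solution; times: 16-min room-temperature incubation before reading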
Diaphorase act: counter-screen for diaphorase-based assays: diaphorase activators and chemical reducers. Diaphorase/resazurin coupled assay, resorufin fluorescence, 16 min; hits give high values; 1 = vehicle wells, 0 = NADH-free wells. activation factor at 20 µM. 190,000 tested, 0.005% active. AID 1229;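 active = diaphorase activity raised at least twofold by the compound at 20 µM; inactive = activation factor below 2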
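Material: purified diaphorase enzyme from Clostridium kluyveri; Also added: 0.114 mM NADH and 0.1 mM resazurin, final amounts; Doses: single compound dose of 20 µM, 1% DMSO final; Times: 16 min enzyme reaction, ambient temperature; Detection: resorufin fluorescence, excitation 544 nm, emission 590 nm; Measure: increased resorufin signal from activators or reducing compounds.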
G6PDH counter: counter-screen for G6PDH assay hits: L. mesenteroides G6PDH inhibition | Purified L. mesenteroides G6PDH, diaphorase/resazurin coupled fluorescence, 45 min | inhibition, % at 5 µM | 200,000 tested, 0.12% active | AID 1020; in the data active = inhibition above about 50%
PfG6PD inh: PfG6PD (Plasmodium falciparum) enzyme inhibition; inhibition, % at 20 µM; PfGluPho enzyme, NADPH resazurin-diaphorase fluorescence; AID 504690; 350,000 tested, 0.78% active;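 active = inhibition reaching at least a set limit at 20 µM in the primary screen, cut at about 59% in these data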;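 note: 0% = DMSO wells with substrate and 100% = DMSO wells lacking glucose-6-phosphate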
PfGluPho conf: PfG6PD inhibition, single-dose confirmed | inhibition, % at 20 µM | recombinant PfGluPho, NADPH-diaphorase-resazurin fluorescence | 2,400 tested, 34% active | shares compounds with PfG6PD inh | AID 504753;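 active = inhibition of at least 50% at 20 µM in any single replicate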;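 note: 0% = DMSO with substrate and 100% = DMSO lacking glucose-6-phosphate substrate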
Diaph ctr 10uM: counter-screen for P. falciparum G6PD inhibitors: diaphorase inhibitors, oxidizers; shares compounds with PfG6PD inh; diaphorase-coupled resazurin reduction, fluorescence, NADPH 10 uM; inhibition, % at 20 µM; 820 tested, 39% active; AID 504862;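 active = average inhibition reaching 50% or more with the compound at 20 µM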;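 note: resorufin red fluorescence formed as diaphorase reduces resazurin using NADPH; 0% = DMSO with enzyme and 100% = DMSO without enzyme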
Diaphorase 30uM: inhibits diaphorase or oxidizes, flagging false PfG6PD hits; Diaphorase/resazurin coupled assay, resorufin fluorescence, 30 uM NADPH; shares compounds with PfG6PD inh; inhibition, % at 20 µM; 820 tested, 29% active;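 active = inhibition averaging 50% or more, tested at 20 µM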;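 note: 0% = DMSO with enzyme and 100% = DMSO wells lacking diaphorase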
* hit, by the source's call; . = no result given. In the library only some 1.2% were active in any assay of this set; here they are far more common.

SMILES	HKDC1 inh	Diaph inh CS	Diaphorase act	G6PDH counter	PfG6PD inh	PfGluPho conf	others
CCOC(=O)c1cn(CC)c2cc(Cl)c([N+](=O)[O-])cc2c1=O	-2.6	10.6	0.9	-4.5	-13.2	.
O=c1cc(-c2ccccc2)[nH]n1-c1ccccc1	4.0	.	.	.	-6.5	.
O=c1[nH]c(NCCO)c(N=Cc2ccccc2)c(=O)[nH]1	-35.9	.	.	.	67.8*	104.2*	Diaph ctr 10uM=78.6*;Diaphorase 30uM=43.1
Cc1nnc(SCC(=O)c2cc(C)n(-c3ccc4c(c3)OCO4)c2C)s1	5.3	27.6	0.7	4.0	97.7*	68.8*	Diaph ctr 10uM=56.1*;Diaphorase 30uM=42.2
COc1ccc(C(=O)Nc2nnc(-c3ccccc3)s2)cc1	2.8	.	.	.	-10.0	.
Cn1sc2ccccc2c1=O	.	.	.	.	91.4*	52.0*	Diaph ctr 10uM=-13.1;Diaphorase 30uM=8.3
O=[N+]([O-])c1ccc(Oc2cccc3cccnc23)c([N+](=O)[O-])c1	18.0	19.7	0.8	-1.2	119.4*	95.2*	Diaph ctr 10uM=85.5*;Diaphorase 30uM=74.8*
COc1cc(C(=S)N2CCCC2)ccc1OCc1ccc(C)cc1	-4.4	.	.	.	15.5	.
Cc1noc(C(=O)Nc2sc3c(c2C#N)CCC3)c1Cl	-0.9	24.1	0.8	6.8	83.1*	52.2*	Diaph ctr 10uM=21.5;Diaphorase 30uM=15.3
CCc1c(C)sc(NC(=O)Cn2nc(C)c([N+](=O)[O-])c2C)c1C(N)=O	-3.6	5.1	0.9	7.2	69.0*	28.6
O=C(Nc1ccc(Cl)c(Cl)c1)c1ccc2c(c1)OCO2	1.6	.	.	.	42.9	.
CC(C)(C)C(=O)OCc1ccc(C2=CC(=O)CC(C)(C)C2=O)cc1	.	.	.	.	16.5	.
COc1ccc(CN(Cc2cccn2C)S(=O)(=O)c2ccc(C)cc2)cc1	2.5	.	.	.	66.4*	2.2
CC1CCC2(CC1)NC(=O)N(CC(=O)Nc1ccc(N3CCCCC3)cc1)C2=O (configuration not stated)	.	.	.	.	21.9	.
CCOc1ccc(C(=O)NNC(=O)CCNC(=O)c2ccco2)cc1OC	-6.3	.	.	.	14.3	.
Oc1cc(O)c2c(c1)O[C@H](c1ccc(O)c(O)c1)[C@H](O)C2	-1.9	.	.	.	17.7	.
CCc1ccc(N2C(=O)Cc3c2nc(N)c(C#N)c3N)cc1	3.7	36.2	0.6	-1.2	16.0	.
C[C@H]1CN([C@@H](C)CO)C(=O)c2cc(C#CC3(O)CCCC3)cnc2O[C@H]1CN(C)C(=O)C1CC1	.	.	.	.	-10.0	.
CCC1(CC)Cc2ccccc2C(N)=C1C#N	1.5	21.5	0.8	3.6	60.8*	49.0*	Diaph ctr 10uM=50.4*;Diaphorase 30uM=35.9
C=CCc1c(C)nc(C)nc1N/N=C/c1ccccc1O	-3.2	15.9	0.8	14.0	68.5*	4.8
Cc1ccc(/C=C/C(=O)N2CCN(c3ncccn3)CC2)o1	-8.2	16.0	0.8	-2.7	63.9*	47.7
Cc1ccc2cccc(Oc3ccc([N+](=O)[O-])cc3[N+](=O)[O-])c2n1	-2.5	23.0	0.8	-1.4	121.0*	91.1*	Diaph ctr 10uM=94.3*;Diaphorase 30uM=80.1*
O=C(Nc1cc(C(F)(F)F)ccc1N1CCOCC1)C1Cc2ccccc2CN1C(=O)c1ccco1 (configuration not stated)	3.8	31.4	0.7	1.5	81.2*	22.6
C=C(CN(C)C)C(=O)c1ccc(C)cc1C	8.6	.	.	.	67.7*	45.0
CCOc1ccc(OCCC(=O)Nc2ccccc2C(=O)NC2CC2)cc1	.	.	.	.	-6.9	.
SMILES	HKDC1 inh	Diaph inh CS	Diaphorase act	G6PDH counter	PfG6PD inh	PfGluPho conf	others
O=C(Nc1ccc(N2CCCC2)c(Cl)c1)c1ccc(Br)o1	-0.7	-28.1	1.3	0.3	59.5*	4.2
CC(=O)c1c(C)[nH]c(C(=O)COC(=O)c2ccc(Cl)nc2)c1C	6.0	.	.	.	9.9	.
Cc1ccc2nc(SC(C)C(=O)NC3CCCc4ccccc43)[nH]c2c1 (configuration not stated)	5.2	14.6	0.9	-8.0	75.7*	44.1
O=C(Nc1ccc(N2CCOCC2)c(Cl)c1)c1ccc(Cl)cc1	-1.6	12.0	0.9	3.0	99.9*	60.7*	Diaph ctr 10uM=50.6*;Diaphorase 30uM=44.7
CN(C)c1ccc(C=c2c3ccccc3n3c2cc(-c2ccc(Cl)cc2)[n+]3C)cc1	17.9	.	.	.	55.3	.
CN(CC1COc2ccccc2O1)C(=O)c1cccc(S(=O)(=O)N2CCCC2)c1 (configuration not stated)	-2.7	.	.	.	-19.9	.
N#Cc1ccc(Oc2cccc3cccnc23)c([N+](=O)[O-])c1	6.8	.	.	.	101.8*	70.5*	Diaph ctr 10uM=63.5*;Diaphorase 30uM=42.7
Cc1nc2scc(-c3ccccc3)c2c(=O)n1N=C1C=CC(=O)C=C1	31.5	.	.	15.4	113.5*	111.5*	Diaph ctr 10uM=95.4*;Diaphorase 30uM=89.0*
Oc1c(C(c2cccs2)N2CCN(c3ccccc3)CC2)ccc2cccnc12 (configuration not stated)	.	37.6	0.6	10.3	.	.
N#Cc1ccccc1C[C@H](N)C(=O)NC[C@H]1O[C@@H](n2ccc(N)nc2=O)[C@H](O)[C@@H]1O	.	.	.	.	-22.3	.
CCC(CC)COC(=O)C1=C(C)NC(=O)NC1c1ccc2c(c1)OCO2 (configuration not stated)	2.8	.	.	.	3.0	.
COc1ccccc1N1C(=O)C=C(Sc2nc(C)cc(C)n2)C1=O	0.9	.	.	.	79.0*	87.2*	Diaph ctr 10uM=-4.2;Diaphorase 30uM=-15.1
O=c1ccn(-c2cccc(C(F)(F)F)c2)nc1-c1ccn(-c2cccc(Cl)c2)n1	1.3	19.3	0.8	2.2	86.8*	66.6*	Diaph ctr 10uM=61.5*;Diaphorase 30uM=56.8*
Cn1c(NN)nc2sc3c(c2c1=O)CC(C)(C)OC3	-14.7	8.7	0.9	12.0	64.5*	33.6
O=c1c2ccccc2sn1-c1ccccc1	-3.3	9.4	0.9	-2.4	111.7*	113.8*	Diaph ctr 10uM=-4.3;Diaphorase 30uM=-15.9
O=C(c1cnn2c(C(F)(F)F)cc(-c3cccs3)nc12)N1CCCC1	-3.1	.	.	.	-5.7	.
CCOC(=O)C1=C(C)N=C2c3ccccc3C(=O)C2C1c1ccc(Cl)cc1 (configuration not stated)	12.9	10.6	0.9	3.3	11.5	.
COC(=O)c1cc2c(n1S(=O)(=O)c1ccc(C)cc1)C(=O)C(=O)c1[nH]cc(C(=O)OCc3ccccc3)c1-2	22.8	.	.	.	77.5*	50.5*	Diaph ctr 10uM=36.5;Diaphorase 30uM=37.0
Cc1[nH]c2ccccc2c1/C=N/NC(=O)c1cccc(Br)c1	3.1	.	.	.	18.6	.
O=C1S/C(=C\c2ccc(N3CCOCC3)o2)C(=O)N1Cc1c(F)cccc1Cl	-1.4	27.8	0.7	10.9	74.8*	16.8
CC(C)NC(=O)N(C)C[C@@H]1OCc2cnnn2CCCC(=O)N([C@@H](C)CO)C[C@H]1C	.	.	.	.	-3.7	.
C[C@@H]1CN([C@H](C)CO)C(=O)c2cc(C#CC(C)(C)O)cnc2O[C@@H]1CN(C)C(=O)C1CC1	.	.	.	.	16.2	.
